This excerpt belongs to a sample that is enriched for hits.
Insulin prom act: activators of insulin promoter-driven GFP, primary screen, imaging, TRM-6 cells, eGFP reporter, cell count; plate-scaled: unstimulated 0, stimulated control 100; activation, % at 2 µM; 130,000 tested, 0.81% active; AID 1296, 2008;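 active means activation at 2 µM above a set limit, confirmed on inspection of the cell images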;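 further: share of cells whose green reporter signal exceeds an intensity cutoff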
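System – human fetal islet-derived TRM-6 cells with tamoxifen-inducible insulin promoter–eGFP reporter · Amount – 1,000 cells per well · Schedule – overnight tamoxifen, then two-day compound incubation at 37 °C · Detection – high-content imaging of fixed cells with Hoechst nuclear stain · Read-out – percent cells above green-intensity threshold, converted to percent activation versus plate controls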
* marks the source's active call; other numbers are inactive results.

SMILES	Insulin prom act
COc1ccc(OC)c(NC(=O)CCNS(=O)(=O)c2ccc3c(c2)oc(=O)n3C)c1	-7.1
CCN(CC)CCCN1C(=O)C(O)=C(C(=O)c2cccs2)C1c1ccccn1 (stereo not drawn)	-57.1
Cc1occc1C(=O)NN1C(=O)C2C3CCC(O3)C2C1=O (stereo not drawn)	3.8
C=CCc1cc(/C=N/NC(=O)CSc2nnc(CCCc3ccc(OC)cc3)o2)cc(OC)c1O	4.3
O=C(COC(=O)COc1ccccc1)NCc1ccccc1	0.0
COC(=O)CCC(=O)Nc1cccc(Cl)c1	0.0
CC1(C)CC(=O)C(C=N)=C(O)C1	3.7
CCOC(=O)C(C)On1c(SC(C)C(=O)OCC)nc2ccccc2c1=O (stereo not drawn)	75.7*
CCOCC(=O)Nc1nnc(COC)s1	-2.6
O=C(Nc1ccc(Cl)cc1C(=O)Nc1ccc(Br)cn1)c1ccco1	600.0*
Cc1cccc(C)c1N(CC(O)Cn1c2ccccc2c2ccccc21)S(C)(=O)=O (stereo not drawn)	89.3*
CC1=CC(C)(C)N(C(=O)CSc2nncn2C)c2ccccc21	630.8*
Cc1cc(C)nc(N/N=C/c2ccccc2)n1	-17.8
CCOC(=O)C(Cc1c[nH]c2ccccc12)NC(=O)c1ccco1 (stereo not drawn)	-9.4
CC1CC(C)CN(S(=O)(=O)c2ccc(NC(=O)C3COc4ccccc4O3)cc2)C1 (stereo not drawn)	925.0*
COc1ccc(CN2CCN(C(=O)C3CCC(CNS(=O)(=O)c4ccccc4)CC3)CC2)c(OC)c1OC (stereo not drawn)	-9.1
COCCCNC(=O)CCCn1c(=O)c2ccccc2n(CC(=O)Nc2c(C)cc(C)cc2C)c1=O	106.3
CNC(=O)Nc1ccccc1C(=O)NCc1ccccc1	-3.8
Cc1ccccc1OCCCC(=O)Nc1ccccc1C(F)(F)F	-6.7
COc1cc(C(=O)O)cc(Br)c1OC1CCCC1	168.2
O=C(CCCOc1ccc(Cl)cc1)NCC1CCCO1 (stereo not drawn)	-2.9

High-throughput results: PubChem BioAssay, Columbia University Molecular Screening Center
